pIC50: −log10 of the molar value. Residues, ends and D or L forms follow the SMILES beside them.
Experiments:
SARS-CoV-2 [1] = assay: Antiviral activity against SARS-CoV-2 assessed as inhibition of viral infection in 293T/ACE2 cells preincubated for 30 min followed by cells addition for 12 hrs and complete medium replacement and measured after 48 hrs by luciferase assay; assay type: functional, organism-based; conditions: Severe acute respiratory syndrome coronavirus 2, 293T/ACE2
Method in brief: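 ACE2-293T cells (10^4/well) were plated 12 h before infection. Pseudovirus was mixed with peptides serially diluted in FBS-free DMEM for 30 min at 37 °C and added to the cells. After 12 h the medium was replaced with complete medium and cells were incubated 48 h more. Luciferase activity was read.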

SARS-CoV-2 [2] = assay: Antiviral activity against SARS-CoV-2 assessed as inhibition of viral infection in Caco-2 cells preincubated for 30 min followed by cells addition for 12 hrs and complete medium replacement and measured after 48 hrs by luciferase assay; assay type: functional, organism-based; conditions: Severe acute respiratory syndrome coronavirus 2, Caco-2

## CC[C@H](C)[C@H](NC(C)=O)C(=O)N[C@@H](CCC(=O)O)C(=O)N[C@@H](CCC(=O)O)C(=O)N[C@H](C(=O)N[C@H](C(=O)N[C@@H](CCCCN)C(=O)N[C@@H](CCCCN)C(=O)N[C@H](C(=O)N[C@@H](Cc1c[nH]cn1)C(=O)N[C@@H](Cc1c[nH]cn1)C(=O)N[C@H](C(=O)N[C@@H](CCC(=O)O)C(=O)N[C@@H](CCCNC(=N)N)C(=O)N[C@@H](C)C(=O)N[C@H](C(=O)N[C@@H](CCC(=O)O)C(=O)N[C@@H](C)C(=O)N[C@@H](CCC(N)=O)C(=O)N[C@@H](CCC(N)=O)C(=O)N[C@@H](CCCCN)C(=O)N[C@@H](CC(C)C)C(=O)N[C@@H](CC(C)C)C(=O)N[C@@H](CCC(N)=O)C(=O)N[C@@H](CC(C)C)C(=O)N[C@H](C(=O)N[C@H](C(=O)N[C@@H](Cc1c[nH]c2ccccc12)C(=O)NCC(=O)N[C@H](C(=O)N[C@@H](CCCCN)C(=O)N[C@@H](CCC(N)=O)C(=O)N[C@@H](CC(C)C)C(=O)N[C@@H](CCC(N)=O)C(=O)N[C@@H](C)C(=O)N[C@@H](CCCNC(=N)N)C(=O)N[C@H](C(=O)N[C@@H](CC(C)C)C(N)=O)[C@@H](C)CC)[C@@H](C)CC)C(C)C)[C@@H](C)O)[C@@H](C)CC)[C@@H](C)CC)[C@@H](C)CC)C(C)C)[C@@H](C)CC (Ac-IEEIVKKIHHIERAIEAQQKLLQLTVWGIKQLQARIL-NH2)
SARS-CoV-2 [1]
  pIC50: < 4.70
SARS-CoV-2 [2]
  pIC50: < 4.70
